# According to ChEMBL document CHEMBL1124882, “Synthesis and evaluation of 1,2,2-tris(sulfonyl)hydrazines as antineoplastic and trypanocidal agents” (1990):
# Tests used:
# [1] = species on record: Mus musculus; experiment: (§1) Percentage of mice survived after 60 days of treatment with the compound was determined.; type: functional
# In short: (§2)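 Mice implanted ip with 10⁶ L1210 leukemia cells (also P388 leukemia and Sarcoma 180); drug given ip in DMSO (≤0.025 mL) once daily for 6 consecutive days from 24 h after implantation, or as single dose; groups of five; vehicle controls. %T/C = mean survival treated/control ×100, excluding 60-day survivors, which are reported separately; weight change from onset to end of therapy used as toxicity.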
# [2] = tested on: L1210; experiment: Evaluated for average percent change in body weight from onset to termination of therapy against L1210 Leukemia cells in mice after 150 mg/kg dose administration.; type: functional, Mus musculus
# In short: (§3)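 Recipient mice each received 0.1 mL of suspension containing 10⁶ L1210 cells. The line was kept in RPMI 1640 with 10% FBS and was re-passaged i.p. in CD2F1 donor mice every 8 weeks. Drug was given i.p. in DMSO (≤0.025 mL) once daily for 6 consecutive days, starting 24 h after implantation. Groups held 5–10 mice, with vehicle controls. Value is average % body-weight change from onset to end of therapy.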
# [3] = species on record: Mus musculus; experiment: Effect of aging of compound on the activity after 100 min; type: functional
# In short: (§4)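 Compound, 1 M stock in DMSO, diluted 100 µL into 9.9 mL 200 mM potassium phosphate pH 7.6 at 37 °C; aliquots taken at timed intervals and injected ip (20 µL/g, effective initial dose 0.2 mmol/kg) into female CD-1 mice infected ip with 10⁶ T. rhodesiense Y Tat 1.1, 3 days post-infection; 3–4 mice/group; read-out days survived beyond vehicle controls.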
# [4] = species on record: Mus musculus; experiment: Effect of aging of compound on the activity after 0 min; type: functional; in short: as §4
# [5] = species on record: Mus musculus; experiment: Effect of aging of compound on the activity after 200 min; type: functional; in short: as §4
# [6] = tested on: L1210; experiment: Evaluated for average percent change in body weight from onset to termination of therapy against L1210 Leukemia cells in mice after 60 mg/kg dose administration.; type: functional, Mus musculus; in short: as §3
# [7] = tested on: L1210; experiment: as §1; type: functional, Mus musculus; design: concentration or dose not given beside the values; in short: as §2
# [8] = tested on: L1210; experiment: Evaluated for average percent change in body weight from onset to termination of therapy against L1210 Leukemia cells in mice after 40 mg/kg dose administration.; type: functional, Mus musculus; in short: as §3
# [9] = tested on: L1210; experiment: Average survival time of treated group / control group x(100) was determined.; type: functional, Mus musculus; in short: as §2
# [10] = tested on: L1210; experiment: Evaluated for average percent change in body weight from onset to termination of therapy against L1210 Leukemia cells in mice after 200 mg/kg dose administration.; type: functional, Mus musculus; in short: as §3
# [11] = tested on: L1210; experiment: Evaluated for average percent change in body weight from onset to termination of therapy against L1210 Leukemia cells in mice after 100 mg/kg dose administration.; type: functional, Mus musculus; in short: as §3
# [12] = tested on: L1210; experiment: Evaluated for average percent change in body weight from onset to termination of therapy against L1210 Leukemia cells in mice after 15 mg/kg dose administration.; type: functional, Mus musculus
# In short: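 Mice were implanted with 10⁶ L1210 cells in 0.1 mL, from a line kept in culture and passaged in CD2F1 donor mice. A single i.p. dose was given in DMSO (≤0.025 mL). Groups held 5–10 mice, with vehicle-treated tumor-bearing controls. Read-out is average percent body-weight change from onset to termination of therapy, used as the toxicity index.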
SMILES,Change in weight [2],Survival [7],T/C [9],other results
CN(N(S(C)(=O)=O)S(C)(=O)=O)S(C)(=O)=O,-7.7%,–,–,Survival [1]: 0%; Mean increase in survival [3]: 3.7 days; Mean increase in survival [4]: 6.3 days; Mean increase in survival [5]: 1.2 days
CS(=O)(=O)N(CCCl)N(S(C)(=O)=O)S(C)(=O)=O,–,100%,–,Change in weight [6]: -7.2%
CS(=O)(=O)N(CCBr)N(S(C)(=O)=O)S(C)(=O)=O,-2%,0%,–,–
CN(NS(C)(=O)=O)S(C)(=O)=O,–,0%,180%,Change in weight [8]: -5.8%
Cc1ccc(S(=O)(=O)N(CCCl)N(S(C)(=O)=O)S(C)(=O)=O)cc1,-12%,60%,210%,–
CS(=O)(=O)N(N(CCCl)S(=O)(=O)c1ccccc1)S(C)(=O)=O,0.5%,40%,–,–
CS(=O)(=O)N(N(CCCl)S(=O)(=O)c1ccc(Cl)cc1)S(C)(=O)=O,–,60%,–,Change in weight [10]: -3.4%
CS(=O)(=O)OCCN(N(S(C)(=O)=O)S(C)(=O)=O)S(C)(=O)=O,–,0%,–,Change in weight [11]: -4.2%
CS(=O)(=O)N(CCI)N(S(C)(=O)=O)S(C)(=O)=O,8%,0%,110%,–
COc1ccc(S(=O)(=O)N(CCCl)N(S(C)(=O)=O)S(C)(=O)=O)cc1,–,100%,–,Change in weight [10]: 5.9%
CS(=O)(=O)N(N(CCCl)S(=O)(=O)c1ccc(Br)cc1)S(C)(=O)=O,0.9%,60%,–,–
CS(=O)(=O)NN(CCCl)S(C)(=O)=O [VPN-4090CE],–,40%,130%,Change in weight [12]: -3.3%
